The results in this text go back to ChEMBL document CHEMBL4043120 (Bioorg Med Chem, 2017).

Assay [1] deals with Protein arginine N-methyltransferase 1 (Homo sapiens) (UniProt Q99873). In words: Inhibition of PRMT1 (unknown origin) at 400 uM preincubated for 5 mins followed by SAM and H4 (1 to 25 residues) peptide addition measured after 1 hr by HTRF assay relative to control. On the technique in general: TR-FRET usually uses a lanthanide donor and a delayed reading to cut background.
The target of assay [2] is T1, Histone-lysine N-methyltransferase EHMT1 (Homo sapiens) (UniProt Q9H9B1).
T1 sequence (whole entry): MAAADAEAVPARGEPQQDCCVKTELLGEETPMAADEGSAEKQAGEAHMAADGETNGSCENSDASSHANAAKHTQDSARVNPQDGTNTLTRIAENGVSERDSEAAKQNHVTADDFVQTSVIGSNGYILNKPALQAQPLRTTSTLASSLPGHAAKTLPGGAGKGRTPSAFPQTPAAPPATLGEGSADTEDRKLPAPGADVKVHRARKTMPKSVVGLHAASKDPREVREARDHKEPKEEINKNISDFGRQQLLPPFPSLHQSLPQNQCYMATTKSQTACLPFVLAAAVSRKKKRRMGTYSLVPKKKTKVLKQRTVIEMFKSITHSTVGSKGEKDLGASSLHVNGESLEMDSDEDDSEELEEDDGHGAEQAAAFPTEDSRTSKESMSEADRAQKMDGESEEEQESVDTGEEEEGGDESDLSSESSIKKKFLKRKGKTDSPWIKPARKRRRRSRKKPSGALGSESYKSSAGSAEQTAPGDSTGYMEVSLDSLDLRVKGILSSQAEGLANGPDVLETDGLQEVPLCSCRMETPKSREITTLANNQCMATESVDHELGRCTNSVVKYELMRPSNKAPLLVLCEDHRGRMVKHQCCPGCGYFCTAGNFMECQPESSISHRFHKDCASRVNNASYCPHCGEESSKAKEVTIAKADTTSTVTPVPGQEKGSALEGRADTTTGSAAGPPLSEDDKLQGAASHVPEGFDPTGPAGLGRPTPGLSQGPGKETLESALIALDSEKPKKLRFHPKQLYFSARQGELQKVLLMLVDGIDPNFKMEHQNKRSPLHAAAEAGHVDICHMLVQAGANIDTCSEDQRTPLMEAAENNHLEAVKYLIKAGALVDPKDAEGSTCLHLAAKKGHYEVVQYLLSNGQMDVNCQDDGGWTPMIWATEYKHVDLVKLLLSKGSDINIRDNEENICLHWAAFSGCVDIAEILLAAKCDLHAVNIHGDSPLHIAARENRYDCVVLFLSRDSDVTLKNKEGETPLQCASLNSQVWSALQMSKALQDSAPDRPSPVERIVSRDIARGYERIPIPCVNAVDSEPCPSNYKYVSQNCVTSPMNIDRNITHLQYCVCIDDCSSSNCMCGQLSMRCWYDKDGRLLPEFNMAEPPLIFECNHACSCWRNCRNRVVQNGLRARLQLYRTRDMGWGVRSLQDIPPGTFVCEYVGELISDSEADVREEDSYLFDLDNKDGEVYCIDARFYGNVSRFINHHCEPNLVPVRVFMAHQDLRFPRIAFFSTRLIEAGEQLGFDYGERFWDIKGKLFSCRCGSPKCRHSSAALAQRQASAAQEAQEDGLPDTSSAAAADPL
The experiment in a line: (§1) Inhibition of EHMT1 (unknown origin) preincubated for 5 mins followed by SAM and biotinylated H3K9 peptide addition measured after 120 mins by HTRF assay. Summed up:
(§2)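 Final 0.4 nM enzyme, 150 nM biotinylated H3(1-21)K9 peptide, 6 μM SAM, pH 8.8 Tris buffer, 1% DMSO. Eu-antibody/SA-XL665 HTRF read at 665/620 nm. Mean±SEM of 3-4 independent experiments in triplicate.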

Assay [3] concerns the target T2, Histone-lysine N-methyltransferase EHMT1 (Homo sapiens, UniProt Q9H9B1).
T2 sequence (Q9H9B1 whole entry): T1 sequence (whole entry)
The assay is described as §1. The settings on record: read-out: IC50. The method, boiled down: as §2

For assay [4], the target named is T3, Histone-lysine N-methyltransferase EHMT2 (Homo sapiens) (UniProt Q96KQ7).
T3 sequence (whole entry): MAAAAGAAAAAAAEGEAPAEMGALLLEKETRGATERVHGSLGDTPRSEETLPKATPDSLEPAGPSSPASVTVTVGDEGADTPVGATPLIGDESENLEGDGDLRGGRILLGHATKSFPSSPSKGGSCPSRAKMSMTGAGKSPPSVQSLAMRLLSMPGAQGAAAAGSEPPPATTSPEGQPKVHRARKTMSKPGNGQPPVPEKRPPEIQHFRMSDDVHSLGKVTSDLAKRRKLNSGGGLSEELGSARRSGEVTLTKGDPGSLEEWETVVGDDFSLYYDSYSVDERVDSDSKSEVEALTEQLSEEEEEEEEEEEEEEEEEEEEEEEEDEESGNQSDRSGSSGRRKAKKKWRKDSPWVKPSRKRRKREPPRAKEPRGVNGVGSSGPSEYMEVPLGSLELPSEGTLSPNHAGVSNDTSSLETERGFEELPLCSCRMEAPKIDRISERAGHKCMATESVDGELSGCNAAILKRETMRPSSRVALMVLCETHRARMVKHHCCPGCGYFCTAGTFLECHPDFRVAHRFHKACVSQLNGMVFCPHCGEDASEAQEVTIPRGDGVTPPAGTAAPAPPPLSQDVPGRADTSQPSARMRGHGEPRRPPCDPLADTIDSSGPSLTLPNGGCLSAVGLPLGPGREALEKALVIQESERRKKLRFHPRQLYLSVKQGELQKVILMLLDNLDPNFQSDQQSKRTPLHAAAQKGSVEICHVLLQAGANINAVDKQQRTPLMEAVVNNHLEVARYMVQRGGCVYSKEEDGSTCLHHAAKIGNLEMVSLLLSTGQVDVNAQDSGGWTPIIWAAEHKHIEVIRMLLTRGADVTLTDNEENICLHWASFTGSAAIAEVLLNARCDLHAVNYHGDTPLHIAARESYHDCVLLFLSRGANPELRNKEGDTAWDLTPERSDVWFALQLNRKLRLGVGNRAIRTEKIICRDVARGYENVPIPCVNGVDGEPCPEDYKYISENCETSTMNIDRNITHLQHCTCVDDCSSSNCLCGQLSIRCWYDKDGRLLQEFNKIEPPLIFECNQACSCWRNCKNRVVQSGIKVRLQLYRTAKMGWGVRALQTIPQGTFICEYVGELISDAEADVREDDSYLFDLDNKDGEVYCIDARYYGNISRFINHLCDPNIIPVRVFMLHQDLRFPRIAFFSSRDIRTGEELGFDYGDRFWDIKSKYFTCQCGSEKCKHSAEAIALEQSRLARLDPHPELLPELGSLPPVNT
The experiment in a line: (§3) Inhibition of EHMT2 (unknown origin) preincubated for 15 mins followed by SAM and biotinylated H3K9 peptide addition measured after 30 mins by TR-FRET assay.

Assay [5] concerns the target T4, Histone-lysine N-methyltransferase EHMT2 (Homo sapiens, UniProt Q96KQ7).
T4 sequence (Q96KQ7 whole entry): T3 sequence (whole entry)
The description is as §3.

The test system of assay [6] is HL-60. The experiment in a line: Antiproliferative activity against human HL60 cells at 200 uM after 72 hrs by CCK8 assay relative to control. Conditions: HL-60, 72 h. Format: functional. A general note: Formazan colour is commonly taken as a measure of viable cells.
Assay [7] concerns MDA-MB-231. The experiment in a line: Antiproliferative activity against human MDA-MB-231 cells at 200 uM after 72 hrs by sulforhodamine B assay relative to control. In kind it is functional. Conditions: MDA-MB-231, 72 h. A general note: In SRB staining, fixed cells bind dye roughly in proportion to their protein.
The target of assay [8] is T3, Histone-lysine N-methyltransferase EHMT2 (Homo sapiens). The experiment in a line: Inhibition of EHMT2 (unknown origin) at 400 uM preincubated for 15 mins followed by SAM and biotinylated H3K9 peptide addition measured after 30 mins by TR-FRET assay relative to control. Summed up: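 Single-point EHMT2 screen at 400 μM, 1% DMSO. Final 0.6 nM EHMT2, 0.5 µM biotinylated H3(1-21)K9 peptide, 3 µM SAM in 50 mM Tris-HCl pH 9.0, 50 mM NaCl, 1 mM DTT, 0.01% Tween-20. Detection 60 min with final 2 nM Eu-antibody, 50 nM ULight-streptavidin, 0.0001% poly-L-lysine. TR-FRET read at 665/620 nm.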

Assay [9] deals with T1, Histone-lysine N-methyltransferase EHMT1 (Homo sapiens). The experiment in a line: Inhibition of EHMT1 (unknown origin) at 200 uM preincubated for 5 mins followed by SAM and biotinylated H3K9 peptide addition measured after 120 mins by HTRF assay relative to control. The method, boiled down:
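Final EHMT1 0.4 nM, biotinylated unmethylated H3(1-21)K9 peptide 150 nM, SAM 6 μM in 50 mM Tris-HCl pH 8.8, 50 mM NaCl, 1 mM DTT, 0.01% Tween-20; samples at 200 μM, 1% DMSO final. Detection by Eu-antibody plus streptavidin-XL665, 60 min. HTRF read: excitation 320 or 340 nm, emission 665/620 nm.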

Assay [10] has as its target T2, Histone-lysine N-methyltransferase EHMT1. The experiment in a line: Inhibition of EHMT1 (unknown origin).

One may read the inhibition as the drop in the measured response relative to a control, in per cent. The term IC50 denotes the midpoint of a concentration-inhibition curve.

Active and inactive are the calls of the source. The calls are words filed in the database; no cut-off is given here.

Protein arginine N-methyltransferase 1 (Homo sapiens), sequence (Q99873 whole entry, looked up, the tested form may be a part): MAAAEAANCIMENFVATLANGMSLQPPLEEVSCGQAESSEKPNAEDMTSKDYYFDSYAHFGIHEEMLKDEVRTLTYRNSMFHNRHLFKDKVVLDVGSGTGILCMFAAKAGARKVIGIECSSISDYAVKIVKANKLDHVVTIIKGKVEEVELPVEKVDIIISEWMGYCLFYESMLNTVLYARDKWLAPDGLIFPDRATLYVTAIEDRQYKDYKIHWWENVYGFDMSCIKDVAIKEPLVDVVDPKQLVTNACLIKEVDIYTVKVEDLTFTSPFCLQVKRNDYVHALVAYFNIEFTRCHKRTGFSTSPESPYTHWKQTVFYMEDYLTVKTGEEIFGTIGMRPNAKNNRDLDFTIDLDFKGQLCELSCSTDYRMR

Turning to `Nc1ncnc2c1ncn2[C@@H]1O[C@H](C[C@@H](N)CC2CC2)[C@@H](O)[C@H]1O`, the inhibition result in assay [1] was “inactive”. Besides, the inhibition result was “Dose-dependent effect” in assay [2], “Dose-dependent effect” in assay [4], 77.6% in assay [8] and 88.9% in assay [9]. The IC50 is 21.8 µM in assay [3] and 39.6 µM in [5]. For the same molecule, the inhibition at 200 µM in [6] was 37.9 to 38.4%; in assay [7] it was 41.4%.
`Nc1ncnc2c1ncn2[C@@H]1O[C@H](C[C@@H](N)CC[C@H](N)C(=O)O)[C@@H](O)[C@H]1O` [SINEFUNGIN]: the IC50 was 0.1 to 20 µM in assay [10] and 28.4 µM in assay [3]. Besides, the inhibition result is “Dose-dependent effect” in assay [2], “Dose-dependent effect” in assay [4], 79.5% in assay [8] and 100% in assay [9]. Also, the inhibition at 200 µM is 41% in assay [6] and 42.8% in [7].
